Measurements published in ChEMBL document CHEMBL3351723, “New derivatives of lupane triterpenoids disturb breast cancer mitochondria and induce cell death” (Bioorg Med Chem, 2014).
Activity calls are given as the source filed them. The calls are words filed in the database; no cut-off is given here.

Assays:
[1] = Cytotoxicity against human MCF12A cells at 0.125 to 2 ug/ml after 1 to 5 days by sulforhodamine B assay; assay type: cell-based; settings: mcf-12a
Summary of the method: (§1)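 Non-tumor cells seeded at 2×10^4 cells/ml and treated 24 h after seeding, in high-glucose DMEM with pyruvate, 10% FBS and penicillin-streptomycin, 37°C, 5% CO2. Compound exposure 0.125–2 μg/ml for 1, 3 and 5 days, with vehicle controls. Cells fixed and stained with sulforhodamine B for total cell mass. Data given as % of untreated control at each time point; five independent experiments.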

BJ = test: Cytotoxicity against human BJ cells at 0.125 to 2 ug/ml after 1 to 5 days by sulforhodamine B assay; assay type: cell-based; summary of the method: as §1
[2] = Cell cycle arrest against human Hs578T cells assessed as increase in cells at G0/G1 phase at 0.5 ug/ml after 24 to 48 hrs by propidium iodide staining based flow cytometry; assay type: functional; settings: Hs-578T
Summary of the method: (§2)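 Log-phase Hs578T cells exposed 24 and 48 h to 0.5 μg/ml. Adherent plus floating cells fixed in cold 70% ethanol, kept overnight at -20°C, washed into PBS-T (132 mM NaCl, 4 mM KCl, 1.2 mM NaH2PO4, 0.1% Tween). Treated with 20 μg/ml RNase for 45 min at 37°C, then propidium iodide for 30 min at 37°C. Phase percentages read by flow cytometry. Mean ± SEM, 5 experiments.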

[3] = Cell cycle arrest against human Hs578T cells assessed as decrease in cells at S phase at 0.5 ug/ml after 24 to 48 hrs by propidium iodide staining based flow cytometry; assay type: functional; settings: Hs-578T; summary of the method: as §2
Hs-578T [4] = test: Cytotoxicity against human Hs578T cells at 0.125 to 2 ug/ml incubated for 6 hrs folowed by drug wash out and fresh medium addition and measured 5 days after wash out; assay type: functional, cell-based
MDA-MB-231 [5] = test: Cytotoxicity against human MDA-MB-231 cells at 0.125 to 2 ug/ml after 1 to 5 days by sulforhodamine B assay; assay type: functional, cell-based
Summary of the method: (§3)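 Sulforhodamine B growth assay in high-glucose DMEM with 10% FBS. Cancer cells seeded at 1×10^4 cells/ml; compound (0.125–2 μg/ml) added 24 h after seeding and left for 1, 3 or 5 days. Cells fixed, total mass stained. Expressed as % of untreated cells at the same time point. Mean ± SEM, five independent experiments.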

Hs-578T [6] = test: Cytotoxicity against human Hs578T cells at 0.125 to 2 ug/ml after 1 to 5 days by sulforhodamine B assay; assay type: functional, cell-based; summary of the method: as §3
MCF7 [7] = test: Cytotoxicity against human MCF7 cells at 0.125 to 2 ug/ml after 1 to 5 days by sulforhodamine B assay; assay type: functional, cell-based; summary of the method: as §3
MDA-MB-231 [8] = test: Cytotoxicity against human MDA-MB-231 cells at 0.125 to 2 ug/ml after 1 to 5 days by sulforhodamine B assay in presence of taxol; assay type: functional, cell-based
Hs-578T [9] = test: Cytotoxicity against human Hs578T cells at 0.125 to 2 ug/ml after 1 to 5 days by sulforhodamine B assay in presence of taxol; assay type: functional, cell-based
MCF7 [10] = test: Cytotoxicity against human MCF7 cells at 0.125 to 2 ug/ml after 1 to 5 days by sulforhodamine B assay in presence of taxol; assay type: functional, cell-based
[11] = Cell cycle arrest against human Hs578T cells assessed as decrease in cells at G2/M phase at 0.5 ug/ml after 24 to 48 hrs by propidium iodide staining based flow cytometry; assay type: functional; settings: Hs-578T; summary of the method: as §2

In the case of `C=C(C)[C@@H]1CC[C@]2(COC(=O)C[n+]3ccc(C)cc3C)CC[C@]3(C)[C@H](CC[C@@H]4[C@@]5(C)CC[C@H](OC(=O)C[n+]6ccc(C)cc6C)C(C)(C)[C@@H]5CC[C@]43C)[C@@H]12.[Cl-].[Cl-]`, the Activity [1] is reported as “Toxic”, the Activity (BJ) is reported as “Toxic” and the “G0/G1 cell cycle arrest” value [2] is reported as “Active”. The inhibition [3] was “Active” and the inhibition (Hs-578T [4]) was “Active”.

With `C=C(C)[C@@H]1CC[C@]2(COC(=O)CCC[n+]3ccc(N(C)C)cc3)CC[C@]3(C)[C@H](CC[C@@H]4[C@@]5(C)CC[C@H](OC(=O)CCC[n+]6ccc(N(C)C)cc6)C(C)(C)[C@@H]5CC[C@]43C)[C@@H]12.[Br-].[Br-]` the Activity [1] was “Toxic”, the Activity (BJ) was “Toxic” and the inhibition (MDA-MB-231 [5]) was “Active”. For the same compound, the inhibition (Hs-578T [6]) was “Active”, the inhibition (MCF7 [7]) was “Active” and the Activity [2] was “Active”. The inhibition [3] was “Active” and the inhibition (Hs-578T [4]) was “Active”.

For `C=C(C)[C@@H]1CC[C@]2(COC(=O)C(C)[n+]3ccc(N(C)C)cc3)CC[C@]3(C)[C@H](CC[C@@H]4[C@@]5(C)CC[C@H](OC(=O)C(C)[n+]6ccc(N(C)C)cc6)C(C)(C)[C@@H]5CC[C@]43C)[C@@H]12.[Cl-].[Cl-]` (some centres not stated), the Activity [1] was “Toxic”, the Activity (BJ) was “Toxic” and the inhibition (MDA-MB-231 [8]) was “Active”. The inhibition (Hs-578T [9]) was “Active”, the inhibition (MCF7 [10]) was “Active” and the Activity [2] was “Active”. The inhibition [3] was “Active”, the inhibition [11] was “Active” and the inhibition (Hs-578T [4]) was “Active”.
